Experimental data as given in ChEMBL document CHEMBL5247621, “From dopamine 4 to sigma 1: Synthesis, SAR and biological characterization of a piperidine scaffold of σ1 modulators” (Eur J Med Chem, 2022).
Each block holds one compound with its values, some of them ahead of it.

Experiments:
[1] = target: T1, Sigma non-opioid intracellular receptor 1 (Homo sapiens, UniProt Q99720); experiment: Displacement of [3H] Pentazocine from sigma 1 receptor in HEK293 cell membrane; assay type: cell membranes; details: read-out: Ki
T1 sequence (Q99720 whole entry): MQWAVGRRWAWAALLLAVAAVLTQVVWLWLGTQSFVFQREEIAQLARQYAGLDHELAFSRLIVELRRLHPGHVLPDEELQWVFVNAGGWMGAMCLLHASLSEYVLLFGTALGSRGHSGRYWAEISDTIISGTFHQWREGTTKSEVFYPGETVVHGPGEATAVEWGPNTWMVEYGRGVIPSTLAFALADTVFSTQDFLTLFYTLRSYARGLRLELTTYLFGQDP

[2] = target: T2, D(4) dopamine receptor (Homo sapiens) (UniProt P21917); experiment: Displacement of [3H]N-methylspiperone from D4 receptor in HEK293 cell membrane assessed as inhibition constant at 10 uM relative to control; assay type: cell membranes; design: scale not given: the % may be the effect or the level left
T2 sequence (whole entry): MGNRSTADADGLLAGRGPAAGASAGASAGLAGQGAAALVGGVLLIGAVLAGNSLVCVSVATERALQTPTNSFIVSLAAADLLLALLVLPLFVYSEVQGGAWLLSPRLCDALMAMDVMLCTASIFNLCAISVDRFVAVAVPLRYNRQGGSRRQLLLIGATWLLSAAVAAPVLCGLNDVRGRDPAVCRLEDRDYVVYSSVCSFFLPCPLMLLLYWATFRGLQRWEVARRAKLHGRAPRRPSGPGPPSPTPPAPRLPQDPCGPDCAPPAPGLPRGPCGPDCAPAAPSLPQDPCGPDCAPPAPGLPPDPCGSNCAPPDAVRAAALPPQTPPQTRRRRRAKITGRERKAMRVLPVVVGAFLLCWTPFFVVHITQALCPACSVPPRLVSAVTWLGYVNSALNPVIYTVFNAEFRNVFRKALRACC

D(4) dopamine receptor = target: T3, D(4) dopamine receptor (Homo sapiens, UniProt P21917); experiment: Displacement of [3H]N-methylspiperone from D4 receptor in HEK293 cell membrane; assay type: cell membranes
T3 sequence (P21917 whole entry): T2 sequence (whole entry)

[3] = target: Sigma intracellular receptor 2 (Homo sapiens, UniProt Q5BJF2); experiment: Displacement of [3H]DTG from sigma-2 receptor in HEK293 cell membrane assessed as inhibition constant; assay type: cell membranes
Sequence of Sigma intracellular receptor 2 (Q5BJF2 whole entry): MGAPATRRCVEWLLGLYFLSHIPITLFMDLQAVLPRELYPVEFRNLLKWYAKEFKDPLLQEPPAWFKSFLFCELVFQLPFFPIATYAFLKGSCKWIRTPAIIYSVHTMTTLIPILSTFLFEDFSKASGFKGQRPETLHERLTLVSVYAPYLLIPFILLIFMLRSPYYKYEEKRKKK
How it was run: (§1)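 Competitive radioligand binding in membranes harvested from HEK293 cells, with one radioligand per target: [3H]N-methylspiperone for D2, D3 and D4; [3H]SCH23390 for D1 and D5; [3H]pentazocine for σ1; [3H]DTG for σ2. Ki derived from inhibition of binding, each run in triplicate.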

D(3) dopamine receptor = D(3) dopamine receptor (Homo sapiens, UniProt P35462); experiment: Displacement of [3H]N-methylspiperone from D3 receptor in HEK293 cell membrane assessed as inhibition constant; assay type: cell membranes; how it was run: as §1
Sequence of D(3) dopamine receptor (P35462 whole entry): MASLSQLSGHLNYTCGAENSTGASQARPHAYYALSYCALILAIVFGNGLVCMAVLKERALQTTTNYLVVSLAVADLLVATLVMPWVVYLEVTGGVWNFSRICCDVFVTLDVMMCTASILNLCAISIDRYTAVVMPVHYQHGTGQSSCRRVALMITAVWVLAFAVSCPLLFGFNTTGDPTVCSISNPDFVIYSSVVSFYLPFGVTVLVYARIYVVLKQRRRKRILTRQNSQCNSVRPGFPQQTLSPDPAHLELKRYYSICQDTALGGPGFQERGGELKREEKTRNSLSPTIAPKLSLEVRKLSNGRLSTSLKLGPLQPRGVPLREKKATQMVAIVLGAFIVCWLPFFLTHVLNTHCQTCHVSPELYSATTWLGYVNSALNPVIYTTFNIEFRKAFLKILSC

D(1B) dopamine receptor = D(1B) dopamine receptor (Homo sapiens, UniProt P21918); experiment: Displacement of [3H]SCH23390 from D5 receptor in HEK293 cell membrane assessed as inhibition constant; assay type: cell membranes; how it was run: as §1
Sequence of D(1B) dopamine receptor (P21918 whole entry): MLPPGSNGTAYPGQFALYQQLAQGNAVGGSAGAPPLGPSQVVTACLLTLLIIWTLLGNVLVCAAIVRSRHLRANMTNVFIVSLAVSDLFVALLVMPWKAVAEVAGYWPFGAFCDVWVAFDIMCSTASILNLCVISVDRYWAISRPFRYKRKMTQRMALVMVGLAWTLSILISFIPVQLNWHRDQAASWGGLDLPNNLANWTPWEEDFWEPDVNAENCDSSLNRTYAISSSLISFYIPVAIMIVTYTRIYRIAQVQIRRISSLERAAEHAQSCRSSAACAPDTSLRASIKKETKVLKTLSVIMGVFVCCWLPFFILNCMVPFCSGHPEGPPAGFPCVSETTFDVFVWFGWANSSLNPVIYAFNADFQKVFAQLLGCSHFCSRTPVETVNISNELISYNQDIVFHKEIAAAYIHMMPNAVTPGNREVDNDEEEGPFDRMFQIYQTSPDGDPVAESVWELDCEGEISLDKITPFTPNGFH

D(1A) dopamine receptor = D(1A) dopamine receptor (Homo sapiens, UniProt P21728); experiment: Displacement of [3H]SCH23390 from D1 receptor in HEK293 cell membrane assessed as inhibition constant; assay type: cell membranes; how it was run: as §1
Sequence of D(1A) dopamine receptor (P21728 whole entry): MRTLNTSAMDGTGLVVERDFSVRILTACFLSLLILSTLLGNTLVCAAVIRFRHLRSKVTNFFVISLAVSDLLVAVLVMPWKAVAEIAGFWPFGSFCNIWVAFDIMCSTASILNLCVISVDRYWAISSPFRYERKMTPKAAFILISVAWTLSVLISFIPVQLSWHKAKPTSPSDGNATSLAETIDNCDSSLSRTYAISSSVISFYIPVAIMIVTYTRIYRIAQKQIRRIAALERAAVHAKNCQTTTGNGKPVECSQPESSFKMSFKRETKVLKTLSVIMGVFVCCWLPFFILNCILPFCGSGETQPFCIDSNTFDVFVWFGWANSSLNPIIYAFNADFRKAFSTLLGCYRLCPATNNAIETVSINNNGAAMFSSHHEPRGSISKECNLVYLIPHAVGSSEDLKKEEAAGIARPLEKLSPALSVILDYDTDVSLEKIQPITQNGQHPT

D(2) dopamine receptor = D(2) dopamine receptor (Homo sapiens, UniProt P14416); experiment: Displacement of [3H]N-methylspiperone from D2 receptor in HEK293 cell membrane assessed as inhibition constant; assay type: cell membranes; how it was run: as §1
Sequence of D(2) dopamine receptor (P14416 whole entry): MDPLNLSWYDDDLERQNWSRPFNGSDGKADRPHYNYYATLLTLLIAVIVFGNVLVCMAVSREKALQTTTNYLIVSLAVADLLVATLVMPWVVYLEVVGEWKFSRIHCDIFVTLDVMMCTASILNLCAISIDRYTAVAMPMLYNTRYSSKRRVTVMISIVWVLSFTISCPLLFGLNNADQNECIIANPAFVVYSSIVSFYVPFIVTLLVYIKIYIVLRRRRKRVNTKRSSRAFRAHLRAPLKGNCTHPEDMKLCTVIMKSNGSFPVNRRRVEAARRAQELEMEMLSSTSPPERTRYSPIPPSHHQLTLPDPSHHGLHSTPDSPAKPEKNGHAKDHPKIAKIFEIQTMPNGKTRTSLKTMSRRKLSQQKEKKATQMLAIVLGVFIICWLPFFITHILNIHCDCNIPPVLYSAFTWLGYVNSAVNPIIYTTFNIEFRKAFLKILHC

[4] = target: T1, Sigma non-opioid intracellular receptor 1; experiment: Binding affinity to sigma 1 receptor in human Jurkat cells; assay type: cell-based
[5] = Half life in mouse plasma at 5 mg/kg, ip measured after 24 hrs; assay type: ADME, organism-based; details: in vivo
How it was run: (§2)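 Discrete mouse study, single intraperitoneal dose of 5 mg/kg in 10% DMSO/10% Cremophor EL/30% PEG400/50% water. Plasma and brain concentrations followed over 24 h. Parameters estimated by non-compartmental analysis.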

[6] = Half life in mouse brain at 5 mg/kg, ip measured after 24 hrs; assay type: ADME, organism-based; details: in vivo; how it was run: as §2
[7] = Mean residence time in mouse plasma at 5 mg/kg, ip measured after 24 hrs; assay type: ADME, organism-based; details: in vivo; how it was run: as §2
[8] = Mean residence time in mouse brain at 5 mg/kg, ip measured after 24 hrs; assay type: ADME, organism-based; details: in vivo; how it was run: as §2
[9] = Tmax in mouse plasma at 5 mg/kg, ip measured after 24 hrs; assay type: ADME, organism-based; details: in vivo; how it was run: as §2
[10] = Tmax in mouse brain at 5 mg/kg, ip measured after 24 hrs; assay type: ADME, organism-based; details: in vivo; how it was run: as §2
[11] = Cmax in mouse plasma at 5 mg/kg, ip measured after 24 hrs; assay type: ADME, organism-based; design: dose 5 mg/kg, time 24 hrs, route ip; details: in vivo; how it was run: as §2
[12] = Cmax in mouse brain at 5 mg/kg, ip measured after 24 hrs; assay type: ADME, organism-based; design: time 24 hrs, dose 5 mg/kg, route ip; how it was run: as §2
[13] = AUC(infinity) in mouse plasma at 5 mg/kg, ip measured after 24 hrs; assay type: ADME, organism-based; design: dose 5 mg/kg, time 24 hrs, route ip; details: in vivo; how it was run: as §2
[14] = AUC(infinity) in mouse brain at 5 mg/kg, ip measured after 24 hrs; assay type: ADME, organism-based; design: dose 5 mg/kg, time 24 hrs, route ip; how it was run: as §2
[15] = Ratio of total drug concentration in mouse brain to plasma at 5 mg/kg, ip measured after 1 hr; assay type: ADME, organism-based
How it was run: (§3)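 Mice received 5 mg/kg IP in 10% DMSO/10% Cremophor EL/30% PEG400/50% water. Kp is total brain concentration divided by total plasma concentration, taken at 1 h and 5 h post-dose.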

[16] = Ratio of total drug concentration in mouse brain to plasma at 5 mg/kg, ip measured after 5 hrs; assay type: ADME, organism-based; how it was run: as §3
[17] = Ratio of free drug concentration in mouse brain to plasma at 5 mg/kg, ip measured after 1 hr; assay type: ADME, organism-based
How it was run: (§4)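 Mice received 5 mg/kg IP in 10% DMSO/10% Cremophor EL/30% PEG400/50% water. Kp,uu is free brain over free plasma concentration at 1 h and 5 h. Free levels are corrected with unbound fractions measured in mouse plasma protein binding and in mouse brain homogenate binding.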

[18] = Ratio of free drug concentration in mouse brain to plasma at 5 mg/kg, ip measured after 5 hrs; assay type: ADME, organism-based; details: read-out: K(p,uu,brain); how it was run: as §4
[19] = Plasma protein binding in human assessed as unbound fraction; assay type: ADME, cell-free
How it was run: (§5)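 Plasma protein binding by equilibrium dialysis in human or mouse plasma, reported as fraction unbound (fu).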

[20] = Plasma protein binding in mouse assessed as unbound fraction; assay type: ADME; how it was run: as §5

Structure (SMILES): Cc1cccc(CO[C@H]2CCCN(Cc3ccc4c(cnn4C)c3)C2)n1
Ki [1]: 1280 nM | Activity [2]: 23%

Structure (SMILES): Fc1cc(COC2CCN(Cc3cn4ccccc4n3)CC2)ccc1Cl
Ki [1]: 2.3 nM

Structure (SMILES): Cc1cc(NC(=O)CN2CCC3(CCCN3Cc3ccc(F)c(F)c3)C2)ccc1F (centres undefined)
Ki [1]: 16 nM | Activity [2]: 14% | Ki [3]: 47 nM | Ki (D(3) dopamine receptor): 512 nM | Ki (D(1B) dopamine receptor): > 10000 nM | Ki (D(1A) dopamine receptor): > 10000 nM

Structure (SMILES): COc1ccc(CN2CCC[C@H](OCc3cccc(F)c3)C2)cc1F
Ki [1]: 4.3 nM

Structure (SMILES): Cn1cnc2cc(CN3CCC(OCc4cccc(C(F)(F)F)c4)CC3)ccc21
Ki [1]: 12 nM

Structure (SMILES): Fc1ccc(COC2CCN(Cc3ncc4ccccn34)CC2)cc1F
Ki [1]: 143 nM

Structure (SMILES): Fc1cc(COC2CCN(Cc3ccc4[nH]cnc4c3)CC2)ccc1Cl
Ki [1]: 3.1 nM | Ki (D(4) dopamine receptor; read-out: Ki): 1160 nM | Ki [4]: 3.9 nM | Ki [3]: 70 nM | Ki (D(1A) dopamine receptor): > 10000 nM | t1/2 [5]: 3.68 h | t1/2 [6]: 6.88 h | MRT [7]: 4.54 h | MRT [8]: 8.3 h | Tmax [9]: 0.67 h | Tmax [10]: 1.67 h | Cmax [11]: 401 ng/mL | Cmax [12]: 1890 ng/mL | AUC [13]: 2225 ng·h/mL | AUC(0-inf) [14]: 13900 ng·h/mL | Kp [15]: 4.94 | Kp at 5 h [16]: 2.4 | K(p,uu,brain) [17]: 2.43 | Kp uu at 5 h [18]: 4.88

Structure (SMILES): COc1ccc(CN2CCO[C@H](COc3ccccc3)C2)cc1F
Ki [1]: 41 nM | Ki (D(4) dopamine receptor; read-out: Ki): 5 nM

Structure (SMILES): Cn1cnc2cc(CN3CCC(OCc4ccc(Cl)c(F)c4)CC3)ccc21
Ki [1]: 31 nM | Activity [2]: 48% | Fu [19]: 13% | Fu [20]: 75%

Structure (SMILES): c1ccc(OC[C@@H]2CN(Cc3ccc4[nH]ccc4c3)CCO2)cc1
Ki [1]: 44 nM | Ki (D(4) dopamine receptor; read-out: Ki): 3.3 nM

Structure (SMILES): FC(F)(F)c1cccc(COC2CCN(Cc3cn4ccccc4n3)CC2)c1
Ki [1]: 3.5 nM | Ki (D(4) dopamine receptor; read-out: Ki): 175 nM | Fu [19]: 2.2% | Fu [20]: 8.8%

The remaining compounds from weak to strong by Ki [1], led by results:

Ki [1]: 503 nM | Activity [2]: 60%
Structure (SMILES): Cc1ccccc1CO[C@H]1CCCN(Cc2cn3ccccc3n2)C1

Ki [1]: 52 nM | Ki (D(4) dopamine receptor; read-out: Ki): 3.5 nM
Structure (SMILES): Fc1ccc2c(CN3CCC(F)(F)[C@H](CCc4ccccc4)C3)c[nH]c2c1

Ki [1]: 19 nM | Activity [2]: 23%
Structure (SMILES): Cc1c(Cl)cccc1NC(=O)CN1CCC2(CCCN(Cc3ccc(F)c(F)c3)C2)C1 (centres undefined)

Ki [1]: 14 nM | Ki (D(4) dopamine receptor; read-out: pKi (converted)): 209 nM
Structure (SMILES): FC(F)(F)c1cccc(COC2CCN(Cc3cc4ccc(Cl)cc4[nH]3)CC2)c1

Ki [1]: 7.1 nM | Activity [2]: 39% | Ki [3]: 30 nM | Ki (D(2) dopamine receptor): > 10000 nM | Ki (D(3) dopamine receptor): 345 nM | Ki (D(1B) dopamine receptor): > 10000 nM | Ki (D(1A) dopamine receptor): 1530 nM
Structure (SMILES): Fc1ccc(CN2CCCC3(CCN(Cc4cc5ccc(Cl)cc5[nH]4)C3)C2)cc1F (centres undefined)

Ki [1]: 3.6 nM | Activity [2]: -0.7% | Ki [3]: 23 nM | Fu [19]: 2.7% | Ki (D(1A) dopamine receptor): > 10000 nM | Fu [20]: 30.2%
Structure (SMILES): Fc1ccc(CN2CCCC23CCN(Cc2cn4ccccc4n2)C3)cc1F (centres undefined)
